Calb FLC: affects C. albicans growth with fluconazole. C. albicans CaCi-2 (fluconazole-resistant clinical isolate) + fluconazole, Alamar Blue growth, 48 h. growth inhibition, % (test concentration not listed). hit rate 0.57% among 300,000. AID 1979;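 active = growth inhibition above about 58% in most replicates, limit read from the data, passing the limit was not always enough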;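 note: all wells also contain fluconazole at 8 µg/ml as a sub-toxic cotreatment; 0% = median of DMSO wells and 100% = median of geldanamycin control wells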
T cruzi repl: blocks replication of Trypanosoma cruzi; T. cruzi beta-gal in NIH3T3, luminescence, 90 h; inhibition, % (concentration not given with the values); hit rate 1.4% among 300,000;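 active = mean inhibition across valid replicates above about 55%, limit read from the data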;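 note: signal also drops with host cell toxicity which is not excluded here; 0% = plate median of DMSO wells and 100% = zero luminescence signal; higher percent means less beta-gal luminescence so fewer parasites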
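Incubation – ≥90 h infection period, 3 h prior cell attachment · System – NIH/3T3 fibroblasts plus reporter T. cruzi · Doses – compound pinned at 50 nL/well, DMSO · Read-out basis – percent inhibition of parasite-derived β-gal signal · Signal – luminescent β-galactosidase signal after 60 min lysis · Also added – 5000 T. cruzi trypomastigotes/well · Medium – Low-serum DMEM with 2% FBS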
NALP1 yeast inh: NALP1 inhibition; hit rate 0.61% among 280,000; AID 2071; inhibition, % at 10 µM; S. cerevisiae NALP1/ASC/caspase-1 growth, X-gal OD620, 72 h; in the data active = inhibition mostly above about 24%, no sharp cut-off; inactive = mostly below about 32%
PolyA inhibitor: inhibitors of polyadenylation in S. cerevisiae | S. cerevisiae SKY197-pL101 polyadenylation reporter, beta-gal luminescence; efflux-impaired pdr1/pdr3 knockout yeast; score 100 = 6 SD above DMSO | activity score, % at 12 µM | hit rate 0.02% among 300,000 | AID 1875;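 active = lowest replicate activity score at least 50, where 100 means six control SD above control mean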;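 note: yeast exposed to compound for 9 h at 30 °C; higher score means more reporter readthrough which indicates perturbed polyadenylation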
NALP3 yeast inh: inhibitors of NALP3 inflammasome in yeast | Yeast reconstituted NLRP3/ASC/caspase-1, beta-gal luminescence, 24 h | inhibition, % at 10 µM | hit rate 0.39% among 330,000;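 active = inhibition of 50% or more; inactive = inhibition below 50%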;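 note: plate controls were induced DMSO wells for no effect and uninduced yeast grown without galactose for full effect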
L major viab: inhibitors of Leishmania major promastigote growth; hit rate 9% among 200,000; AID 1063; Leishmania major promastigotes, resazurin fluorescence viability; inhibition, % at 10 µM; in the data active = inhibition above about 50%;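 note: promastigotes grown with compound for 44 hours at 28 °C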
An asterisk follows results filed as active; u = inconclusive; x = not tested or not shown. Many of the other results were omitted from the sample, so hits are more common in it than they were.

SMILES	Calb FLC	T cruzi repl	NALP1 yeast inh	PolyA inhibitor	NALP3 yeast inh	L major viab
COc1cc(CNc2ccccc2Oc2cc(=O)n(C)c(=O)n2C)cc(OC)c1OC	-7	-8	3	-3	12	12
CN(CCNC(=O)CN1CCN(Cc2ccccc2Cl)C1=O)Cc1ccccc1	-1	38	45*	28	7	59*
O=C1Nc2ccccc2C12OCC1(CO2)COC2(OC1)C(=O)Nc1ccccc12 (configuration not stated)	-15	39	28	3	2	91*
CN1CCN(S(=O)(=O)c2ccccc2)C(c2ccccc2)C1 (configuration not stated)	x	x	x	x	18	x
CCc1c(C)nc2cc(-c3ccc(OC)cc3)[nH]n2c1=O	31	5	x	-11	11	58*
O=C(NNC(=S)Nc1ccc(F)c(Cl)c1)c1ccccc1Br	107*	2	-18	5	27	-2
O=C(COC(=O)C1CC2C=CC1C2)Nc1ccc([N+](=O)[O-])cc1 (configuration not stated)	x	x	x	x	3	x
CCN1CCN(CC(=O)Nc2ccc(Cl)c(S(=O)(=O)N(C)C)c2)CC1	-10	2	5	18	-7	-2
Cc1cc2nnc(SCC(=O)NCC3CCCO3)n2c2ccccc12 (configuration not stated)	-15	0	2	-8	9	7
CCCSc1nsc(SCCC)c1C#N	-3	-11	2	-8	9	-3
COc1ccc(-c2cn3nc(SCC(=O)NC4CCCCC4)ccc3n2)cc1	-14	5	12	-8	9	x
O=S(=O)(c1ccc2ccccc2c1)N1CCN(C2Cc3ccccc3C2)CC1	4	27	32	-69	14	86*
CCOC(=O)CSc1nc(Nc2ccc3c(c2)OCO3)c2ccccc2n1	10	25	-7	-4	10	56*
[O-][n+]1cccc2c(Br)cc(Br)c(O)c21	109*	6	-12	-13	28	-5
COCCCNCCCOc1ccc(C(C)(C)c2ccccc2)cc1	1	58*	45	-14	18	99*
C(=C\CSc1nnnn1-c1ccccc1)/CSc1nnnn1-c1ccccc1	-8	21	-3	-17	20	22
CCc1ccc(NC(=O)CSc2nc3ncc(Br)cc3[nH]2)cc1	-10	0	4	-4	5	x
COc1cc(C(=O)ON=C2C(C)=CC(=O)C=C2C)cc(OC)c1OC	12	-23	-7	-8	-12	74*
COc1ccccc1Nc1nc(NCCO)c2ccccc2n1	-3	25	11	8	1	50
O=C(NCc1ccc2c(c1)OCO2)C(=O)NCC1OCCN1S(=O)(=O)c1ccccc1 (configuration not stated)	-24	2	4	12	1	x
COc1ccc(/C=N/n2cnnc2SCc2ccccc2)cc1	-4	2	7	20	-13	4
CCNC(=S)Nc1ccc(Cc2nc3ccccc3[nH]2)cc1	-20	0	-18	-3	5	x
Cc1cc(C)n2nc(SCCC(=O)NCc3ccccc3)nc2n1	-2	6	-6	12	6	5
C#Cc1ccc(C(=O)Nc2cc(C(N)=O)ccc2N2CCOCC2)cc1	9	3	11	17	-2	4
COCCNC(=O)CSc1ccc(C)cc1	-4	-7	1	11	-15	-6
SMILES	Calb FLC	T cruzi repl	NALP1 yeast inh	PolyA inhibitor	NALP3 yeast inh	L major viab
CCOC(=O)c1cnc2nc(C)[nH]n2c1=O	-9	6	22	25	32	-2
O=C(NCCN1CCOCC1)c1ccc2c(c1)N(Cc1c(F)cccc1Cl)C(=O)c1ccccc1S2	-18	0	3	0	8	100*
CC(Sc1n[nH]c(-c2ccccc2)n1)C(=O)c1c(N)n(C)c(=O)n(C)c1=O (configuration not stated)	2	-9	x	-19	13	x
COc1ccc(NC(=O)c2cccs2)cc1NC(=O)c1ccco1	4	10	2	-5	15	52*
CCOc1c(S(=O)(=O)N2CCCC2)ccc(Cl)c1Cl	2	-9	41*	-6	21	9
COc1ccc(OC)c(/C=C/C(=O)OCC(=O)Nc2cccc(C(C)=O)c2)c1	-2	14	33	-10	-1	66*
Cc1cc(Cl)c(OCCOCCN2CCC(C)CC2)c(Br)c1	-27	36	52*	4	17	99*
CCN1/C(=C2\SC(=S)N(Cc3ccccc3)C2=O)Sc2ccccc21	-21	11	12	-9	-8	-5
O=C(Nc1nccs1)c1ccc(-c2ccc([N+](=O)[O-])cc2)o1	6	14	32*	-1	x	2
COc1ccc(CN2CCN(C(=O)c3cccs3)CC2)c(OC)c1OC	-2	x	6	13	0	95*
CCCCNC(=O)OCCNC(=O)NC	-14	-1	6	x	5	-6
Cc1onc(-c2c(F)cccc2Cl)c1C(=O)NCCc1ccncc1	21	-1	11	-6	-3	x
O=C(NC1=C(Nc2ccc(Cl)cc2)C(=O)c2ccccc2C1=O)c1ccccc1	3	5	26	-25	38	78*
CN(CC(=O)Nc1cccc(F)c1)C(=O)CN1C(=O)NC2(CCCC2)C1=O	x	x	x	x	3	x
CC1(C)NC(=O)N(CCCCOc2ccc(Cl)cc2C=O)C1=O	3	16	13	-13	5	57*
Cc1ccc2c(c1)C(=O)c1ccccc1CS2=O (configuration not stated)	u	-9	15	11	-5	-6
O=[N+]([O-])c1ccc(/C=C/c2ccc3cccc([N+](=O)[O-])c3n2)cc1	0	13	4	-13	14	51*
COc1ccc(NC(C)C(=O)Nc2cc(C(F)(F)F)ccc2N2CCOCC2)c(OC)c1 (configuration not stated)	u	19	39	27	11	72*
OC(COCc1cccs1)CN1CCN(c2cccc(Cl)c2)CC1 (configuration not stated)	-2	10	44	-13	16	99*
COc1ccc(C(=O)Nc2ccccc2C(=O)NC(Cc2ccc(O)cc2)C(=O)NNC(=O)c2ccccc2)cc1 (configuration not stated)	u	1	-46	-17	11	62*
COc1cc(/C=C(/C#N)c2ccc(C)cc2)ccc1Oc1ccc([N+](=O)[O-])cn1	-9	71*	40	9	25	2
CCOc1ccc(-n2c(C)nc(O)c2N=Nc2ccccc2)cc1	u	-24	6	-8	-5	-2
CC(C)c1ccc(N(CCc2ccccn2)C(=O)C(C)(C)C)cc1	3	16	x	1	10	x
COc1ccc(Cl)cc1C(=O)Nn1c(-c2cccs2)nc2ccccc2c1=O	8	24	1	-8	-5	61*
CC(C)NS(=O)(=O)c1ccc(CCC(=O)N2CCC(C(N)=O)CC2)cc1	u	-18	9	4	-6	-5
COC(=O)c1ccc(-c2noc(CN3C[C@H]4CC[C@H]3C4)n2)cc1	4	-8	0	7	12	98*
CC(C)(C)/C(O)=C(/C#N)c1nc2ccccc2[nH]1	-5	-1	26	-1	1	-2

Bioassay records: PubChem BioAssay, several laboratories
